Measured values taken from ChEMBL document CHEMBL1137333, “Synthesis, radiosynthesis, and biological evaluation of carbon-11 labeled 2beta-carbomethoxy-3beta-(3'-((Z)-2-haloethenyl)phenyl)nortropanes: candidate radioligands for in vivo imaging of the serotonin transporter with positron emission tomography” (J Med Chem, 2006).

Columns and labels:
Cynomolgus monkey [1] = assay: Uptake in anesthetized cynomolgus monkey putamen after 35.0 mins; format: ADME, organism-based; conditions: in vivo
Method in brief: (§1)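 Baseline microPET (Concorde P4) scan in anesthetized cynomolgus monkeys after injection of the carbon-11 labeled tracer, with no chase drug. Regional brain time-activity curves were followed over the scan. Tracer radiochemical purity and specific activity were determined by analytical HPLC at the time of injection.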

Cynomolgus monkey [2] = assay: Uptake in anesthetized cynomolgus monkey frontal after 105.0 mins; format: ADME, organism-based, Frontal cortex; conditions: in vivo, 1.75 h
Method in brief: (§2)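 Baseline microPET scan (P4 scanner) of anesthetized cynomolgus monkeys after injection of the carbon-11 labelled nortropane tracer. Two baseline studies were run per tracer. Radioactivity was followed over time in regional brain time-activity curves.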

Cynomolgus monkey [3] = assay: Uptake in anesthetized cynomolgus monkey occipital after 0.5 mins; format: ADME, organism-based, Occipital cortex; conditions: in vivo; method in brief: as §2
Cynomolgus monkey [4] = assay: Uptake in anesthetized cynomolgus monkey caudate after 115.0 mins; format: ADME, organism-based, Caudate nucleus; conditions: in vivo
Method in brief: (§3)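 Baseline microPET (Concorde P4) regional brain time-activity curves in anesthetized cynomolgus monkey following injection of the [11C]-labelled tracer, with radioactivity followed over the scan.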

Cynomolgus monkey [5] = assay: Uptake in anesthetized cynomolgus monkey midbrain after 115.0 mins; format: ADME, organism-based; conditions: in vivo; method in brief: as §2
Cynomolgus monkey [6] = assay: Uptake in anesthetized cynomolgus monkey midbrain after 95.0 mins; format: ADME, organism-based; conditions: in vivo; method in brief: as §2
Cynomolgus monkey [7] = assay: Uptake in anesthetized cynomolgus monkey putamen after 27.5 mins; format: ADME, organism-based; conditions: in vivo; method in brief: as §1
Cynomolgus monkey [8] = assay: Uptake in anesthetized cynomolgus monkey medulla after 75.0 mins; format: ADME, organism-based, Medulla of organ; conditions: in vivo, 1.25 h; method in brief: as §2
Cynomolgus monkey [9] = assay: Uptake in anesthetized cynomolgus monkey medulla after 6.5 mins; format: ADME, organism-based, Medulla of organ; conditions: in vivo; method in brief: as §2
Cynomolgus monkey [10] = assay: Uptake in anesthetized cynomolgus monkey pons after 1.5 mins; format: ADME, organism-based, Macaca mulatta; conditions: rhesus monkey, in vivo, 0.025 h; method in brief: as §2
Cynomolgus monkey [11] = assay: Uptake in anesthetized cynomolgus monkey thalamus after 45.0 mins; format: ADME, organism-based; conditions: in vivo, 0.75 h; method in brief: as §1
Cynomolgus monkey [12] = assay: Uptake in anesthetized cynomolgus monkey cerebellum after 115.0 mins; format: ADME, organism-based; conditions: in vivo; method in brief: as §3
Cynomolgus monkey [13] = assay: Uptake in anesthetized cynomolgus monkey caudate after 2.5 mins; format: ADME, organism-based, Caudate nucleus; conditions: in vivo; method in brief: as §3
Cynomolgus monkey [14] = assay: Uptake in anesthetized cynomolgus monkey occipital after 22.5 mins; format: ADME, organism-based, Occipital cortex; conditions: in vivo, 0.375 h; method in brief: as §2
Cynomolgus monkey [15] = assay: Uptake in anesthetized cynomolgus monkey pons after 9.5 mins; format: ADME, organism-based; conditions: in vivo
Method in brief: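 Carbon-11 labelled tracer injected into anesthetized cynomolgus monkeys under baseline conditions. Regional brain radioactivity was followed by microPET (Concorde microPET P4) and expressed as time-activity curves for the brain regions. Two baseline studies were run per tracer. Tracer radiochemical purity and specific activity were determined by analytical HPLC at the time of injection.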

Cynomolgus monkey [16] = assay: Ratio of uptake in frontal to cerebellum of anesthetized cynomolgus monkey after 65 mins; format: ADME, organism-based; conditions: in vivo
Method in brief: (§4)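 Baseline microPET (Concorde P4) in anesthetized cynomolgus monkey after injection of the [11C]-labelled tracer. Regional time-activity curves were taken, and each region's uptake was divided by cerebellum uptake (low-SERT reference) at 65, 85 and 105 min postinjection.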

Cynomolgus monkey [17] = assay: Ratio of uptake in midbrain to cerebellum of anesthetized cynomolgus monkey after 65 mins; format: ADME, organism-based; conditions: in vivo; method in brief: as §4
Cynomolgus monkey [18] = assay: Uptake in anesthetized cynomolgus monkey medulla after 65.0 mins; format: ADME, organism-based, Medulla of organ; conditions: in vivo; method in brief: as §2
Cynomolgus monkey [19] = assay: Uptake in anesthetized cynomolgus monkey thalamus after 3.5 mins; format: ADME, organism-based; conditions: in vivo; method in brief: as §1
Cynomolgus monkey [20] = assay: Uptake in anesthetized cynomolgus monkey pons after 45.0 mins; format: ADME, organism-based; conditions: in vivo, 0.75 h; method in brief: as §1
Cynomolgus monkey [21] = assay: Uptake in anesthetized cynomolgus monkey putamen after 2.5 mins; format: ADME, organism-based; conditions: in vivo; method in brief: as §1
Cynomolgus monkey [22] = assay: Uptake in anesthetized cynomolgus monkey cerebellum after 3.5 mins; format: ADME, organism-based; conditions: in vivo; method in brief: as §3
Cynomolgus monkey [23] = assay: Uptake in anesthetized cynomolgus monkey pons after 3.5 mins; format: ADME, organism-based; conditions: in vivo; method in brief: as §1
Cynomolgus monkey [24] = assay: Uptake in anesthetized cynomolgus monkey occipital after 15.5 mins; format: ADME, organism-based, Macaca mulatta, Occipital cortex; conditions: rhesus monkey, in vivo; method in brief: as §2
Cynomolgus monkey [25] = assay: Ratio of uptake in pons to cerebellum of anesthetized cynomolgus monkey after 65 mins; format: ADME, organism-based; conditions: in vivo; method in brief: as §4
Cynomolgus monkey [26] = assay: Uptake in anesthetized cynomolgus monkey cerebellum after 1.5 mins; format: ADME, organism-based; conditions: in vivo, 0.025 h; method in brief: as §3
Cynomolgus monkey [27] = assay: Ratio of uptake in putamen to cerebellum of anesthetized cynomolgus monkey after 85 mins; format: ADME, organism-based; conditions: in vivo; method in brief: as §4
Cynomolgus monkey [28] = assay: Uptake in anesthetized cynomolgus monkey cerebellum after 15.5 mins; format: ADME, organism-based, Macaca mulatta; conditions: rhesus monkey, in vivo; method in brief: as §3
Cynomolgus monkey [29] = assay: Ratio of uptake in frontal to cerebellum of anesthetized cynomolgus monkey after 105 mins; format: ADME, organism-based; conditions: in vivo, 1.75 h; method in brief: as §4
Cynomolgus monkey [30] = assay: Uptake in anesthetized cynomolgus monkey cerebellum after 35.0 mins; format: ADME, organism-based, Macaca mulatta; conditions: rhesus monkey, in vivo; method in brief: as §3
Cynomolgus monkey [31] = assay: Uptake in anesthetized cynomolgus monkey frontal after 22.5 mins; format: ADME, organism-based, Frontal cortex; conditions: in vivo, 0.375 h; method in brief: as §2
Cynomolgus monkey [32] = assay: Uptake in anesthetized cynomolgus monkey putamen after 75.0 mins; format: ADME, organism-based; conditions: in vivo, 1.25 h; method in brief: as §1
Cynomolgus monkey [33] = assay: Uptake in anesthetized cynomolgus monkey medulla after 4.5 mins; format: ADME, organism-based, Medulla of organ; conditions: in vivo, 0.075 h; method in brief: as §2
Cynomolgus monkey [34] = assay: Uptake in anesthetized cynomolgus monkey frontal after 3.5 mins; format: ADME, organism-based, Frontal cortex; conditions: in vivo; method in brief: as §2
Cynomolgus monkey [35] = assay: Uptake in anesthetized cynomolgus monkey cerebellum after 2.5 mins; format: ADME, organism-based, Macaca mulatta; conditions: rhesus monkey, in vivo; method in brief: as §3
Cynomolgus monkey [36] = assay: Uptake in anesthetized cynomolgus monkey midbrain after 55.0 mins; format: ADME, organism-based; conditions: in vivo; method in brief: as §2
Cynomolgus monkey [37] = assay: Ratio of uptake in putamen to cerebellum of anesthetized cynomolgus monkey after 105 mins; format: ADME, organism-based; conditions: in vivo, 1.75 h; method in brief: as §4
Cynomolgus monkey [38] = assay: Uptake in anesthetized cynomolgus monkey caudate after 45.0 mins; format: ADME, organism-based, Caudate nucleus; conditions: in vivo, 0.75 h; method in brief: as §3
Cynomolgus monkey [39] = assay: Uptake in anesthetized cynomolgus monkey occipital after 65.0 mins; format: ADME, organism-based, Macaca mulatta, Occipital cortex; conditions: rhesus monkey, in vivo; method in brief: as §2
Cynomolgus monkey [40] = assay: Uptake in anesthetized cynomolgus monkey thalamus after 85.0 mins; format: ADME, organism-based; conditions: in vivo; method in brief: as §1
Cynomolgus monkey [41] = assay: Uptake in anesthetized cynomolgus monkey medulla after 0.5 mins; format: ADME, organism-based, Medulla of organ; conditions: in vivo; method in brief: as §2
Cynomolgus monkey [42] = assay: Uptake in anesthetized cynomolgus monkey pons after 75.0 mins; format: ADME, organism-based; conditions: in vivo, 1.25 h; method in brief: as §1
Cynomolgus monkey [43] = assay: Uptake in anesthetized cynomolgus monkey pons after 18.5 mins; format: ADME, organism-based; conditions: in vivo; method in brief: as §1
Cynomolgus monkey [44] = assay: Uptake in anesthetized cynomolgus monkey pons after 27.5 mins; format: ADME, organism-based; conditions: in vivo; method in brief: as §1
Cynomolgus monkey [45] = assay: Uptake in anesthetized cynomolgus monkey frontal after 0.5 mins; format: ADME, organism-based, Frontal cortex; conditions: in vivo; method in brief: as §3
Cynomolgus monkey [46] = assay: Uptake in anesthetized cynomolgus monkey thalamus after 115.0 mins; format: ADME, organism-based; conditions: in vivo; method in brief: as §1
Cynomolgus monkey [47] = assay: Uptake in anesthetized cynomolgus monkey putamen after 65.0 mins; format: ADME, organism-based; conditions: in vivo; method in brief: as §1
Cynomolgus monkey [48] = assay: Uptake in anesthetized cynomolgus monkey medulla after 45.0 mins; format: ADME, organism-based, Medulla of organ; conditions: in vivo, 0.75 h; method in brief: as §2
Cynomolgus monkey [49] = assay: Ratio of uptake in medulla to cerebellum of anesthetized cynomolgus monkey after 105 mins; format: ADME, organism-based; conditions: in vivo, 1.75 h; method in brief: as §4
Cynomolgus monkey [50] = assay: Uptake in anesthetized cynomolgus monkey midbrain after 0.5 mins; format: ADME, organism-based; conditions: in vivo; method in brief: as §2
Cynomolgus monkey [51] = assay: Uptake in anesthetized cynomolgus monkey midbrain after 105.0 mins; format: ADME, organism-based; conditions: in vivo, 1.75 h; method in brief: as §2
Cynomolgus monkey [52] = assay: Uptake in anesthetized cynomolgus monkey pons after 0.5 mins; format: ADME, organism-based; conditions: in vivo; method in brief: as §2
Cynomolgus monkey [53] = assay: Ratio of uptake in pons to cerebellum of anesthetized cynomolgus monkey after 85 mins; format: ADME, organism-based; conditions: in vivo; method in brief: as §4
Cynomolgus monkey [54] = assay: Uptake in anesthetized cynomolgus monkey frontal after 4.5 mins; format: ADME, organism-based, Frontal cortex; conditions: in vivo, 0.075 h; method in brief: as §2
Cynomolgus monkey [55] = assay: Uptake in anesthetized cynomolgus monkey caudate after 0.5 mins; format: ADME, organism-based, Caudate nucleus; conditions: in vivo; method in brief: as §3

[11CH3]OC(=O)[C@@H]1C2CCC(C[C@@H]1c1cccc(/C=C/I)c1)N2 (stereo not given in full)
Drug uptake (Cynomolgus monkey [1]): 7.2 | Drug uptake (Cynomolgus monkey [2]): 3.42 | Drug uptake (Cynomolgus monkey [3]): 0.01 | Drug uptake (Cynomolgus monkey [4]): 4.84 | Drug uptake (Cynomolgus monkey [5]): 7.23 | Drug uptake (Cynomolgus monkey [6]): 7.11 | Drug uptake (Cynomolgus monkey [7]): 6.94 | Drug uptake (Cynomolgus monkey [8]): 6.9 | Drug uptake (Cynomolgus monkey [9]): 5.28 | Drug uptake (Cynomolgus monkey [10]): 0.29 | Drug uptake (Cynomolgus monkey [11]): 7.14 | Drug uptake (Cynomolgus monkey [12]): 3.05 | Drug uptake (Cynomolgus monkey [13]): 0.89 | Drug uptake (Cynomolgus monkey [14]): 5.01 | Drug uptake (Cynomolgus monkey [15]): 4.69 | Ratio (Cynomolgus monkey [16]): 1 | Ratio (Cynomolgus monkey [17]): 1.7 | Drug uptake (Cynomolgus monkey [18]): 6.94 | Drug uptake (Cynomolgus monkey [19]): 2.1 | Drug uptake (Cynomolgus monkey [20]): 6.02 | Drug uptake (Cynomolgus monkey [21]): 1.14 | Drug uptake (Cynomolgus monkey [22]): 2.19 | Drug uptake (Cynomolgus monkey [23]): 1.79 | Drug uptake (Cynomolgus monkey [24]): 4.69 | Ratio (Cynomolgus monkey [25]): 1.4 | Drug uptake (Cynomolgus monkey [26]): 0.38 | Ratio (Cynomolgus monkey [27]): 1.8 | Drug uptake (Cynomolgus monkey [28]): 5.73 | Ratio (Cynomolgus monkey [29]): 1.2 | Drug uptake (Cynomolgus monkey [30]): 5.42 | Drug uptake (Cynomolgus monkey [31]): 4.03 | Drug uptake (Cynomolgus monkey [32]): 6.92 | Drug uptake (Cynomolgus monkey [33]): 3.9 | Drug uptake (Cynomolgus monkey [34]): 1.21 | Drug uptake (Cynomolgus monkey [35]): 1.2 | Drug uptake (Cynomolgus monkey [36]): 7.57 | Ratio (Cynomolgus monkey [37]): 2.1 | Drug uptake (Cynomolgus monkey [38]): 5.77 | Drug uptake (Cynomolgus monkey [39]): 4.4 | Drug uptake (Cynomolgus monkey [40]): 6.65 | Drug uptake (Cynomolgus monkey [41]): 0.02 | Drug uptake (Cynomolgus monkey [42]): 5.92 | Drug uptake (Cynomolgus monkey [43]): 5.52 | Drug uptake (Cynomolgus monkey [44]): 5.94 | Drug uptake (Cynomolgus monkey [45]): 0.01 | Drug uptake (Cynomolgus monkey [46]): 6.16 | Drug uptake (Cynomolgus monkey [47]): 7.06 | Drug uptake (Cynomolgus monkey [48]): 7.21 | Ratio (Cynomolgus monkey [49]): 2.1 | Drug uptake (Cynomolgus monkey [50]): 0.01 | Drug uptake (Cynomolgus monkey [51]): 7.34 | Drug uptake (Cynomolgus monkey [52]): 0.01 | Ratio (Cynomolgus monkey [53]): 1.6 | Drug uptake (Cynomolgus monkey [54]): 1.91 | Drug uptake (Cynomolgus monkey [55]): 0.01
